Test results taken from ChEMBL document CHEMBL2380226, “Novel dual cyclooxygenase and lipoxygenase inhibitors targeting hyaluronan-CD44v6 pathway and inducing cytotoxicity in colon cancer cells” (Bioorg Med Chem, 2013).
pIC50: −log10 of the molar value. Calls of active or inactive are those of the source. The rule behind the calls is not given here.

Species: Mus musculus
Test: Inhibition of hyaluronan-induced CD44 antigen variant exon 6 activity in mouse APC10.1 cells assessed as cell growth inhibition at 2 to 50 uM after 24 hrs by MTT assay
Type: cell-based
Conditions: not given
Outline: (§1)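 Cells were treated for 24 h at four concentrations in triplicate. MTT (stock 5 mg/ml in PBS, pH 7.2, filtered) was then added and incubated for 4 h at 37°C. Formazan was solubilized with 10% SDS in 0.01 N HCl, and absorbance was read at 570 nm to give viability.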
In the case of `CC(C)(C)C1=CC(=NNC(=O)c2cccnc2)C=C(C(C)(C)C)C1=O`, the “growth inhibition (GI)” value was “Active”.

System: not listed separately
Test: Inhibition of hyaluronan-induced CD44 antigen variant exon 6 activity in human HT-29 cells expressing Has2 assessed as decrease in cell survival after 18 hrs by MTS assay
Type: cell-based
Conditions: HT-29, 18 h
Outline: (§2)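 Cells were harvested, counted and seeded at 20 × 10^3 per well. After 18 h the medium was replaced with medium containing the agents. MTS/PMS reagent was freshly prepared at 2/0.92 mg/mL in DPBS and added in excess, then incubated at 5% CO2. Absorbance was read at 490 nm at 90 min, and cell-free blank absorbance was subtracted. IC50 is the concentration giving 50% inhibition of proliferation, reported as mean ± S.D. (three replicates of 4 independent analyses).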
Molecule `CC(C)(C)C1=CC(=NNC(=O)c2cccnc2)C=C(C(C)(C)C)C1=O` has a pIC50 of 4.54.
In the case of `CC(C)(C)C1=CC(=NNC(=O)c2ccncc2)C=C(C(C)(C)C)C1=O`, the pIC50 was 5.27.
In the case of `Cc1ccc(-c2cc(C(F)(F)F)nn2-c2ccc(S(N)(=O)=O)cc2)cc1` [CELECOXIB], the pIC50 was 4.74.

System: HT-29
Test: Inhibition of hyaluronan-induced CD44 antigen variant exon 6 activity in human HT29 cells assessed as decrease in COX-2 expression at 10 uM
Type: cell-based
Conditions: not given
With `CC(C)(C)C1=CC(=NNC(=O)c2cccnc2)C=C(C(C)(C)C)C1=O` the inhibition was “Active”.
For `CC(C)(C)C1=CC(=NNC(=O)c2ccncc2)C=C(C(C)(C)C)C1=O`, the inhibition was “Active”.
With `Cc1ccc(-c2cc(C(F)(F)F)nn2-c2ccc(S(N)(=O)=O)cc2)cc1` [CELECOXIB] the inhibition was “Active”.

System: not listed separately
Test: Inhibition of hyaluronan-induced CD44 antigen variant exon 6 activity in human HCA-7 cells expressing Has2 assessed as decrease in cell survival after 18 hrs by MTS assay
Type: cell-based
Conditions: HCA-7, 18 h
Outline: as §2
Molecule `CC(C)(C)C1=CC(=NNC(=O)c2cccnc2)C=C(C(C)(C)C)C1=O` has a pIC50 of 4.46.
With `CC(C)(C)C1=CC(=NNC(=O)c2ccncc2)C=C(C(C)(C)C)C1=O` the pIC50 was 4.41.
With `Cc1ccc(-c2cc(C(F)(F)F)nn2-c2ccc(S(N)(=O)=O)cc2)cc1` [CELECOXIB] the pIC50 was 4.76.

System: not listed separately
Test: Cytotoxicity against human HCA-7 cells assessed as decrease in cell survival after 18 hrs by MTS assay
Type: functional, cell-based
Conditions: HCA-7, 18 h
Outline: as §2
`CC(C)(C)C1=CC(=NNC(=O)c2cccnc2)C=C(C(C)(C)C)C1=O` gave a pIC50 of 5.19.
Molecule `CC(C)(C)C1=CC(=NNC(=O)c2ccncc2)C=C(C(C)(C)C)C1=O` has a pIC50 of 4.92.
`Cc1ccc(-c2cc(C(F)(F)F)nn2-c2ccc(S(N)(=O)=O)cc2)cc1` [CELECOXIB] showed a pIC50 of 5.70.

System: HT-29
Test: Inhibition of hyaluronan-induced CD44 antigen variant exon 6 activity in human HT29 cells assessed as decrease in 5-LOX expression at 10 uM
Type: cell-based
Conditions: not given
In the case of `CC(C)(C)C1=CC(=NNC(=O)c2cccnc2)C=C(C(C)(C)C)C1=O`, the inhibition was “Active”.
In the case of `CC(C)(C)C1=CC(=NNC(=O)c2ccncc2)C=C(C(C)(C)C)C1=O`, the inhibition was “Active”.
In the case of `Cc1ccc(-c2cc(C(F)(F)F)nn2-c2ccc(S(N)(=O)=O)cc2)cc1` [CELECOXIB], the inhibition was “Active”.

System: HT-29
Test: Cytotoxicity against human HT-29 cells assessed as growth inhibition at 2 to 50 uM after 24 hrs by MTT assay
Type: functional, cell-based
Conditions: not given
Outline: as §1
In the case of `CC(C)(C)C1=CC(=NNC(=O)c2cccnc2)C=C(C(C)(C)C)C1=O`, the “growth inhibition (GI)” value was “Active”.

Molecular target: T1, Prostaglandin G/H synthase 2 (Ovis aries, UniProt P79208)
T1 sequence (P79208 whole entry): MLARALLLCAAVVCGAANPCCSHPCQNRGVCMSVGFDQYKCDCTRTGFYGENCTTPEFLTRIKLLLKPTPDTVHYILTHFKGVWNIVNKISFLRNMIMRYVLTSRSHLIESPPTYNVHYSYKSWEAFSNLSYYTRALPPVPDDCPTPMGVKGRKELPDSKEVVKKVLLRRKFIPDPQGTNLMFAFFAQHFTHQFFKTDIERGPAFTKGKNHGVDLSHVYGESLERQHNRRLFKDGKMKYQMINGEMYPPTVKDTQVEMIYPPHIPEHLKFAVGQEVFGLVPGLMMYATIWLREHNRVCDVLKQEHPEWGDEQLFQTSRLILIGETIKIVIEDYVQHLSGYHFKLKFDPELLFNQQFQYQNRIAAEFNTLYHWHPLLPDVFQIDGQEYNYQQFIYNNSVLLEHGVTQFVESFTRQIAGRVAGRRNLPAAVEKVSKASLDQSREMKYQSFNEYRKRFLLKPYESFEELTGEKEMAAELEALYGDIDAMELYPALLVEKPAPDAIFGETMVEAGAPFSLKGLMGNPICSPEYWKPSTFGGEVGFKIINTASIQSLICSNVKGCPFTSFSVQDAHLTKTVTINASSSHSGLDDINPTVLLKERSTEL
Test: Inhibition of sheep placental COX-2 using arachidonic acid as substrate assessed as production of PGF2alpha by enzyme immunoassay in presence of stannous chloride
Conditions: not given
Outline: (§3)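 PGH2 formed by the enzyme is reduced with stannous chloride to PGF, which is quantified by competitive EIA. PGs compete with a PG-acetylcholinesterase tracer for PG antiserum, and the complex is captured on an anti-rabbit antibody-coated well. Ellman's reagent is developed and absorbance is read at 405 nm. Percent inhibition is taken against control incubations, and IC50 comes from the concentration-inhibition curve.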
With `CC(C)(C)C1=CC(=NNC(=O)c2cccnc2)C=C(C(C)(C)C)C1=O` the pIC50 was 5.03.
Molecule `CC(C)(C)C1=CC(=NNC(=O)c2ccncc2)C=C(C(C)(C)C)C1=O` has a pIC50 of 5.12.

System: not listed separately
Test: Cytotoxicity against mouse APC10.1 cells assessed as decrease in cell survival after 18 hrs by MTS assay
Type: functional, cell-based
Conditions: not given
Outline: as §2
With `CC(C)(C)C1=CC(=NNC(=O)c2cccnc2)C=C(C(C)(C)C)C1=O` the pIC50 was 5.12.
In the case of `CC(C)(C)C1=CC(=NNC(=O)c2ccncc2)C=C(C(C)(C)C)C1=O`, the pIC50 was 5.05.
For `Cc1ccc(-c2cc(C(F)(F)F)nn2-c2ccc(S(N)(=O)=O)cc2)cc1` [CELECOXIB], the pIC50 was 5.38.

System: HCA-7
Test: Cytotoxicity against human HCA-7 cells assessed as growth inhibition at 2 to 50 uM after 24 hrs by MTT assay
Type: functional, cell-based
Conditions: not given
Outline: as §1
With `CC(C)(C)C1=CC(=NNC(=O)c2cccnc2)C=C(C(C)(C)C)C1=O` the “growth inhibition (GI)” value was “Active”.

System: HT-29
Test: Cytotoxicity against human HT-29 cells assessed as growth inhibition after 18 hrs by MTS assay
Type: functional, cell-based
Conditions: not given
Outline: as §2
For `CC(C)(C)C1=CC(=NNC(=O)c2cccnc2)C=C(C(C)(C)C)C1=O`, the “growth inhibition (GI)” value was “Dose-dependent effect”.
For `CC(C)(C)C1=CC(=NNC(=O)c2ccncc2)C=C(C(C)(C)C)C1=O`, the “growth inhibition (GI)” value was “Dose-dependent effect”.
In the case of `Cc1ccc(-c2cc(C(F)(F)F)nn2-c2ccc(S(N)(=O)=O)cc2)cc1` [CELECOXIB], the “growth inhibition (GI)” value was “Dose-dependent effect”.

System: not listed separately
Test: Inhibition of hyaluronan-induced CD44 antigen variant exon 6 activity in mouse APC10.1 cells expressing Has2 assessed as decrease in cell survival after 18 hrs by MTS assay
Type: cell-based
Conditions: not given
Outline: as §2
Molecule `CC(C)(C)C1=CC(=NNC(=O)c2cccnc2)C=C(C(C)(C)C)C1=O` has a pIC50 of 4.91.
With `CC(C)(C)C1=CC(=NNC(=O)c2ccncc2)C=C(C(C)(C)C)C1=O` the pIC50 was 4.74.
For `Cc1ccc(-c2cc(C(F)(F)F)nn2-c2ccc(S(N)(=O)=O)cc2)cc1` [CELECOXIB], the pIC50 was 5.22.

Species: Mus musculus
Test: Inhibition of hyaluronan-induced CD44 antigen variant exon 6 activity in mouse APC10.1 cells assessed as cell growth inhibition after 18 hrs by MTS assay
Type: cell-based
Conditions: not given
Outline: as §2
With `CC(C)(C)C1=CC(=NNC(=O)c2cccnc2)C=C(C(C)(C)C)C1=O` the “growth inhibition (GI)” value was “Dose-dependent effect”.
For `CC(C)(C)C1=CC(=NNC(=O)c2ccncc2)C=C(C(C)(C)C)C1=O`, the “growth inhibition (GI)” value was “Dose-dependent effect”.
For `Cc1ccc(-c2cc(C(F)(F)F)nn2-c2ccc(S(N)(=O)=O)cc2)cc1` [CELECOXIB], the “growth inhibition (GI)” value was “Dose-dependent effect”.

System: HCA-7
Test: Cytotoxicity against human HCA-7 cells assessed as growth inhibition after 18 hrs by MTS assay
Type: functional, cell-based
Conditions: not given
Outline: as §2
With `CC(C)(C)C1=CC(=NNC(=O)c2cccnc2)C=C(C(C)(C)C)C1=O` the “growth inhibition (GI)” value was “Dose-dependent effect”.
For `CC(C)(C)C1=CC(=NNC(=O)c2ccncc2)C=C(C(C)(C)C)C1=O`, the “growth inhibition (GI)” value was “Dose-dependent effect”.
For `Cc1ccc(-c2cc(C(F)(F)F)nn2-c2ccc(S(N)(=O)=O)cc2)cc1` [CELECOXIB], the “growth inhibition (GI)” value was “Dose-dependent effect”.

Molecular target: not listed separately
Test: Inhibition of potato 5-LOX using arachidonic acid as substrate assessed as production of hydroperoxides after 5 mins […]
Design: species or system Solanum tuberosum
Conditions: not given
Outline: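 Potato 5-LOX was tested with a commercial lipoxygenase screening kit that measures hydroperoxides. Compounds were dissolved in minimal DMSO and diluted in the supplied buffer. The reaction was started with arachidonic acid and shaken for 5 min. Chromogen was added, shaken for 5 min, and absorbance read at 500 nm. Percent inhibition was taken against control, and IC50 was derived from the concentration-inhibition curve from duplicate determinations.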
`CC(C)(C)C1=CC(=NNC(=O)c2ccncc2)C=C(C(C)(C)C)C1=O` showed a pIC50 of 4.70.

Molecular target: T2, Prostaglandin G/H synthase 1 (Ovis aries, UniProt P05979)
T2 sequence (P05979 whole entry): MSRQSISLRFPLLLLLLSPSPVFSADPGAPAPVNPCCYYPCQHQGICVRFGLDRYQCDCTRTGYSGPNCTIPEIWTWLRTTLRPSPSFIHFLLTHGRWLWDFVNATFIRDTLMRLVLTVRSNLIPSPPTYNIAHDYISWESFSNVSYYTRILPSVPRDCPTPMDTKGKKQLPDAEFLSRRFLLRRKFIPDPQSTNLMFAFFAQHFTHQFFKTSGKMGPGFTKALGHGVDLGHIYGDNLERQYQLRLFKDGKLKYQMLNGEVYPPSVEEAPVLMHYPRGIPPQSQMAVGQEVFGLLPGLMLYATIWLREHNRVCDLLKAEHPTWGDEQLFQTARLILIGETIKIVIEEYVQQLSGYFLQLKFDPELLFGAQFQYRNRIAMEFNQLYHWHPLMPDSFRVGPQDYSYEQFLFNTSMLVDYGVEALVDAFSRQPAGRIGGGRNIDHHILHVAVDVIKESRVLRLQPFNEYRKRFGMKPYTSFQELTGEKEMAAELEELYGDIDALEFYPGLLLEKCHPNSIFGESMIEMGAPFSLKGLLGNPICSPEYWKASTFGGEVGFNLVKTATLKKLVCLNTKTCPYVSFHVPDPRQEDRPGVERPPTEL
Test: Inhibition of ram seminal vesicle COX-1 using arachidonic acid as substrate assessed as production of PGF2alpha by enzyme immunoassay in presence of stannous chloride
Conditions: not given
Outline: as §3
Work on `CC(C)(C)C1=CC(=NNC(=O)c2cccnc2)C=C(C(C)(C)C)C1=O` yielded a pIC50 of 4.31.
In the case of `CC(C)(C)C1=CC(=NNC(=O)c2ccncc2)C=C(C(C)(C)C)C1=O`, the pIC50 was 4.25.

Species: Ovis aries
Test: Selectivity ratio of IC50 for sheep placental COX-2 to IC50 for ram seminal vesicle COX-1
Type: tissue-based
Conditions: not given
Work on `CC(C)(C)C1=CC(=NNC(=O)c2cccnc2)C=C(C(C)(C)C)C1=O` yielded a Ratio IC50 of 0.19.
Work on `CC(C)(C)C1=CC(=NNC(=O)c2ccncc2)C=C(C(C)(C)C)C1=O` yielded a Ratio IC50 of 0.14.

Species: Mus musculus
Test: Cytotoxicity against mouse APC10.1 cells expressing COX and LOX assessed as growth inhibition at 2 to 50 uM after 24 hrs by MTT assay
Type: functional, cell-based
Conditions: not given
Outline: as §1
In the case of `CC(C)(C)C1=CC(=NNC(=O)c2cccnc2)C=C(C(C)(C)C)C1=O`, the “growth inhibition (GI)” value was “Active”.

System: HT-29
Test: Cytotoxicity against human HT-29 cells assessed as decrease in cell survival after 18 hrs by MTS assay
Type: functional, cell-based
Conditions: HT-29, 18 h
Outline: as §2
In the case of `CC(C)(C)C1=CC(=NNC(=O)c2cccnc2)C=C(C(C)(C)C)C1=O`, the pIC50 was 4.96.
Work on `CC(C)(C)C1=CC(=NNC(=O)c2ccncc2)C=C(C(C)(C)C)C1=O` yielded a pIC50 of 4.82.
With `Cc1ccc(-c2cc(C(F)(F)F)nn2-c2ccc(S(N)(=O)=O)cc2)cc1` [CELECOXIB] the pIC50 was 5.52.

System: not listed separately
Test: Cytotoxicity against rat IEC-6 cells assessed as growth inhibition at 2 to 50 uM after 24 hrs by MTT assay
Type: cell-based
Conditions: iec-6, 24 h
Outline: as §1
In the case of `CC(C)(C)C1=CC(=NNC(=O)c2cccnc2)C=C(C(C)(C)C)C1=O`, the Activity was “Non-toxic”.
